Usually IC50 stands for the concentration that inhibits the measured activity by half. High values mean weaker potency in that assay, low ones greater potency in that assay.

Experimental findings from ChEMBL document CHEMBL1143728, “Anti-inflammatory benzenoids from Antrodia camphorata” (J Nat Prod, 2007) are described below.

This experiment relates to Neutrophil. Kind of experiment: Inhibition of fMLP-induced superoxide production in human neutrophils. The experiment is classed as functional, cell-based. In short, it runs like this: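 Neutrophils from venous blood of healthy volunteers (20-35 years), isolated by double-gradient Ficoll-Hypaque centrifugation with hypotonic lysis of red cells. Cells at 1 × 10⁶ cells/mL preincubated with test agent (100 µmol/L) 5 min at 37 °C, then stimulated with fMLP (1 µmol/L) in presence of ferricytochrome c (0.5 mg/mL). Extracellular superoxide read continuously by ferricytochrome c reduction at 550 nm. Inhibition % = [(control−resting)−(compound−resting)]/(control−resting) × 100. Three independent experiments, SEM; ibuprofen positive control.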
Consider `COc1cc(C)c(OC)c2c1OCO2`, for which the IC50 is 26.1 µM.
Consider `c1cc2c(cc1[C@H]1OC[C@H]3[C@@H]1CO[C@@H]3c1ccc3c(c1)OCO3)OCO2` [SESAMIN], for which the IC50 came to 90.2 µM.
`COc1cc(OC)c(OC)c(C)c1C#CC(C)=O` [ANTROCAMPHIN B] returned an IC50 above 100 µM.
In the case of `COc1cc(C(=O)Cl)c(OC)c(OC)c1OC`, the IC50 is above 100 µM.
The compound `CC(C)Cc1ccc(C(C)C(=O)O)cc1` (configuration not stated) [IBUPROFEN] yielded an IC50 of 27.5 µM.
`COc1c(C)c(-c2c(C)c(OC)c3c(c2OC)OCO3)c(OC)c2c1OCO2` displayed an IC50 above 100 µM.
The result for `COc1cc(OC)c(OC)c(C)c1C#C[C@@]1(C)OC(=O)O[C@@]1(C)C#Cc1c(OC)cc(OC)c(OC)c1C` [ANTRODIOXOLANONE] reads above 100 µM; that for `C=C(C)C#Cc1c(OC)cc(OC)c(OC)c1C` [ANTROCAMPHIN A], 9.33 µM; that for `C[C@H]1[C@H](O)CC[C@@H]2[C@]1(C)CC[C@H]1[C@@]2(C)CC[C@@]2(C)[C@@H]3CC(C)(C)CC[C@]3(C)CC[C@]12C`, above 100 µM.
In the case of `C=C(CC[C@@H](C)[C@H]1CC[C@H]2C3=C(C(=O)C[C@]12C)[C@@]1(C)CCC(=O)[C@@H](C)[C@@H]1CC3)[C@H](C)C(=O)O` [ANTICIN A], the IC50 was 8.55 µM.
The result for `C=C(CC[C@@H](C(=O)O)[C@H]1CC[C@@]2(C)C3=CC[C@H]4C(C)(C)[C@@H](O)CC[C@]4(C)C3=CC[C@]12C)C(C)C` [DEHYDROEBURICOIC ACID] reads 77.5 µM; that for `C=C(CC[C@@H](C)[C@H]1CC[C@H]2C3=C(C(=O)C[C@]12C)[C@@]1(C)CCC(=O)[C@@H](C)[C@@H]1CC3=O)[C@H](C)C(=O)O` [ANTCIN B], 9.82 µM.
